p97 ATPase inh = inhibitors of human p97 ATPase, primary screen, biochemical. recombinant p97 ATPase, Kinase-Glo ATP luminescence, 3 h. 220,000 compounds, 0.42% hits. inhibition, % at 8 µM. Transitional endoplasmic reticulum ATPase (Homo sapiens), P55072; in the data active means inhibition above about 15%
Runt-SMMHC FRET = inhibitors of RUNX1 Runt–CBFb-SMMHC binding, primary screen, biochemical, FRET, Cerulean-Runt, Venus-CBFb-SMMHC, uHTS | Runt-related transcription factor 1 (Homo sapiens) + Core-binding factor subunit beta … | Cerulean-Runt/Venus-CBFb-SMMHC FRET ratio 530/480, 1 h | inhibition, % at 20 µM | 220,000 compounds, 0.74% hits | AID 1434, 2008;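 active means mean inhibition across duplicate retests at 20 µM reaching about 50%, limit read from the data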;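 further: inhibitors lower the FRET ratio by blocking Runt binding to CBFb-SMMHC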
RanGTP-Impb inh = inhibitors of RanGTP-importin-beta interaction, primary screen, biochemical, FRET, CFP-Ran, YFP-importin-beta, homogeneous; 300,000 compounds, 1.1% hits; AID 2216, 2009; cell-free CFP-Ran/YFP-importin-beta FRET ratio; inhibition, % (test concentration not listed); Ran GTPase (GTP-bound) - importin-beta complex;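 active means more than half of the replicate wells show a fall in the fluorescence ratio signal beyond about 16%, limit read from the data, passing the limit was not always enough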
Runt-CBFb FRET = inhibitors of RUNX1 Runt–CBFb binding, primary screen, biochemical, FRET, Cerulean-Runt, Venus-CBFb, uHTS. Runt-related transcription factor 1 (Homo sapiens) + Core-binding factor subunit beta …. Cerulean-Runt/Venus-CBFb FRET ratio 530/480, 1 h. inhibition, % at 20 µM. 220,000 compounds, 0.46% hits;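 active means inhibition over about 50% at 20 µM in the single-dose screen, limit read from the data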
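test system = Cerulean-tagged RUNX1 Runt domain (FRET donor) fusion protein | reagent = Venus-CBFb binding partner, 100 nM | incubation = protein complex preformed 1 h, compound exposure 1 h, room temperature, dark | detection = FRET fluorescence | read-out basis = loss of energy transfer signal | controls = 5 µM unlabeled CBFb as full-inhibition high control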
Hck-Nef inh = inhibitors of Nef-activated human Hck kinase, primary screen, biochemical, Z-Lyte FRET, 384-well, Hck-YEEI; Tyrosine-protein kinase HCK (Homo sapiens), P08631; inhibition, % at 20 µM; 220,000 compounds, 0.68% hits; Recombinant Hck-YEEI plus Nef, Z-Lyte FRET kinase assay;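 active means Hck-Nef kinase inhibition above about 50%, limit read from the data; inactive means inhibition below that limit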
Target sequence (P08631 whole entry, looked up): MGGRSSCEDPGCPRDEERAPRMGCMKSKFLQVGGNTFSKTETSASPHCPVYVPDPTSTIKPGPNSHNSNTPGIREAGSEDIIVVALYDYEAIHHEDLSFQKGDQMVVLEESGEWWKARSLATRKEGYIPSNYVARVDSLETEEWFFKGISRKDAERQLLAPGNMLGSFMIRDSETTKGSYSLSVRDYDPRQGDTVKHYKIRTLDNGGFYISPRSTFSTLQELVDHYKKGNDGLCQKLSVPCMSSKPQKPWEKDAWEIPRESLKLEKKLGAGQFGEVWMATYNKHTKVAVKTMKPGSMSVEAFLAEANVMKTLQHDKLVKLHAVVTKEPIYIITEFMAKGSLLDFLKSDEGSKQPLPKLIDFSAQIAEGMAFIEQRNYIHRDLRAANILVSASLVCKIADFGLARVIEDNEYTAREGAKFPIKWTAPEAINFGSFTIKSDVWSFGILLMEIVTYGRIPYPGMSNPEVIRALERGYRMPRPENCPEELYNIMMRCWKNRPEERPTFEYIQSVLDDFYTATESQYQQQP
TbHK1 inh = Trypanosoma brucei hexokinase 1 inhibitors, primary screen, biochemical, G6PDH-coupled NADH absorbance, MLSCN library; 220,000 compounds, 0.11% hits; inhibition, % at 10 µM; recombinant TbHK1, G6PDH-coupled NADH A340; hexokinase 1 [Trypanosoma brucei]; AID 1430, 2008;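 active means inhibition of 50% or more in the single-dose primary screen; inactive means inhibition below 50%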
Hck-Nef confirm = retest of Hck:Nef kinase inhibitor hits, confirmation, biochemical, Z-Lyte FRET, 384-well, p-Tyr peptide counterscreen; AID 463188, 2010; calls only at 10 µM; 1,300 compounds, 28% hits; Recombinant Hck-YEEI:Nef, Z-Lyte FRET kinase assay; shares compounds with Hck-Nef inh;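 active means average inhibition of at least 50%, with Z-scores no higher than 3 in both the phospho-tyrosine peptide and fluorescence counterscreens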
A number is an active result. Most compounds without a hit are left out; they make up all but 2.1% or so of the library.

For COC(=O)c1cc(=O)nc2sc(-c3cccs3)nn12 the results were p97 ATPase inh inactive, Runt-SMMHC FRET inactive, RanGTP-Impb inh inactive, Runt-CBFb FRET inactive, Hck-Nef inh inactive and TbHK1 inh inactive.
For CC(C)C[C@H](NC(=O)c1[nH]cnc1C(=O)Nc1ccccc1)C(=O)OC(C)(C)C the results were Runt-SMMHC FRET inactive, RanGTP-Impb inh inactive, Runt-CBFb FRET inactive, Hck-Nef inh inactive and TbHK1 inh inactive.
For CC(Oc1ccc(-n2cnnn2)cc1)C(=O)O (configuration not stated) the results were p97 ATPase inh inactive, Runt-SMMHC FRET inactive, RanGTP-Impb inh inactive, Runt-CBFb FRET inactive, Hck-Nef inh 75, TbHK1 inh inactive and Hck-Nef confirm inactive.
CC(C)CC(C)N1CCC(n2nccc2NC(=O)CCc2ccccc2)CC1 (configuration not stated) was read as RanGTP-Impb inh inactive.
`Cc1ccc2occ(C3NC(C(=O)O)CS3)c(=O)c2c1` (configuration not stated) gave p97 ATPase inh inactive, Runt-SMMHC FRET inactive, RanGTP-Impb inh inactive, Runt-CBFb FRET inactive, Hck-Nef inh 82.5, TbHK1 inh inactive and Hck-Nef confirm active.
`COc1ccc(-n2c(O)c(C=Nc3ccccc3)c3ccccc3c2=O)cc1OC` gave p97 ATPase inh inactive, Runt-SMMHC FRET inactive, RanGTP-Impb inh inactive, Runt-CBFb FRET inactive, Hck-Nef inh inactive and TbHK1 inh inactive.
`COC(=O)c1cc(CNC(=O)c2sccc2-c2ccccc2)ccc1OC` gave RanGTP-Impb inh inactive.
Screening CSc1nsc(/C=C/Nc2ccc(F)cc2F)c1C#N returned p97 ATPase inh inactive, Runt-SMMHC FRET inactive, Runt-CBFb FRET inactive, Hck-Nef inh 51.1, TbHK1 inh inactive and Hck-Nef confirm inactive.
Cc1cc(NC(=O)C2CC2)n(-c2nc3ccccc3s2)n1 was read as p97 ATPase inh inactive, Runt-SMMHC FRET inactive, RanGTP-Impb inh inactive, Runt-CBFb FRET inactive, Hck-Nef inh inactive and TbHK1 inh inactive.
Screening Cc1ccc(C(=O)Cn2nnc3ccccc32)cc1[N+](=O)[O-] returned p97 ATPase inh inactive, Runt-SMMHC FRET inactive, RanGTP-Impb inh inactive, Runt-CBFb FRET inactive, Hck-Nef inh inactive and TbHK1 inh inactive.
CCOC(=O)c1ccc2c(c1)C1C=CCC1C(C(=O)O)N2 (configuration not stated) was read as p97 ATPase inh inactive, Runt-SMMHC FRET inactive, Runt-CBFb FRET inactive, Hck-Nef inh 59.2, TbHK1 inh inactive and Hck-Nef confirm active.
CCN1CCN(Cc2c(O)ccc3c(C)cc(=O)oc23)CC1 was read as RanGTP-Impb inh inactive.
CCc1cc2c(=O)nc3n(c2s1)Cc1ccccc1/C3=C(/O)c1ccccc1Cl was read as p97 ATPase inh inactive, Runt-SMMHC FRET 57, RanGTP-Impb inh inactive, Runt-CBFb FRET inactive, Hck-Nef inh inactive and TbHK1 inh inactive.
COC(=O)c1ccc(NC(=O)CN2CCN(S(=O)(=O)c3ccc(Br)cc3)CC2)cc1 was read as RanGTP-Impb inh inactive.
For COc1ccc(-c2cnnc(N/N=C/c3ccc(O)cc3)n2)cc1 the results were p97 ATPase inh inactive, Runt-SMMHC FRET inactive, RanGTP-Impb inh inactive, Runt-CBFb FRET inactive, Hck-Nef inh 71.3, TbHK1 inh inactive and Hck-Nef confirm inactive.
Screening O=C(NCc1ccccc1)C1CCC(=O)N(CCN2CCOCC2)C1 (configuration not stated) returned RanGTP-Impb inh inactive.
